Results taken from ChEMBL document CHEMBL3864163, “I. Discovery of a novel series of CXCR3 antagonists. Multiparametric optimization of N,N-disubstituted benzylamines” (Bioorg Med Chem Lett, 2016).

What was measured:
[1] = Intrinsic clearance in human hepatocytes assessed per 10^6 cells at 5 uM; type: ADME, cell-based, Hepatocyte
[2] = Metabolic stability in mouse liver microsomes assessed as parent compound remaining in presence of NADPH by LC-MS/MS method; type: ADME
How it was run: (§1)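 Compound incubated with liver microsomes (human or mouse) plus NADPH at 37 °C. Loss of parent was followed by LC-MS-MS and reported as percent. Stability bands: low <40%, medium 40–60%, high >60%.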

[3] = Apparent permeability across human Caco2 cells after 2 hrs by LC-MS method; type: ADME, cell-based; conditions: Caco-2
How it was run: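 Caco-2 monolayers checked for integrity, then dosed alongside high- and low-permeability controls. Apical and basal samples taken at 2 h. Four transport conditions: A-B at pH 6.5/7.4 (0% or 0.5% BSA apical, 5% BSA basal), and A-B and B-A at pH 7.4/7.4 (0.5% BSA both sides). Compound quantified by LC/MS. Rapid transport defined as Papp >20 nm/s.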

[4] = Metabolic stability in human liver microsomes assessed as parent compound remaining in presence of NADPH by LC-MS/MS method; type: ADME; how it was run: as §1
[5] = target: T1, Muscarinic acetylcholine receptor M2 (Homo sapiens) (UniProt P08172); experiment: Displacement of [3H]AF-DX384 from recombinant human muscarinic M2 receptor expressed in CHO cells at 10 uM after 60 mins by scintillation counting method relative to control; type: cell-based
T1 sequence (whole entry): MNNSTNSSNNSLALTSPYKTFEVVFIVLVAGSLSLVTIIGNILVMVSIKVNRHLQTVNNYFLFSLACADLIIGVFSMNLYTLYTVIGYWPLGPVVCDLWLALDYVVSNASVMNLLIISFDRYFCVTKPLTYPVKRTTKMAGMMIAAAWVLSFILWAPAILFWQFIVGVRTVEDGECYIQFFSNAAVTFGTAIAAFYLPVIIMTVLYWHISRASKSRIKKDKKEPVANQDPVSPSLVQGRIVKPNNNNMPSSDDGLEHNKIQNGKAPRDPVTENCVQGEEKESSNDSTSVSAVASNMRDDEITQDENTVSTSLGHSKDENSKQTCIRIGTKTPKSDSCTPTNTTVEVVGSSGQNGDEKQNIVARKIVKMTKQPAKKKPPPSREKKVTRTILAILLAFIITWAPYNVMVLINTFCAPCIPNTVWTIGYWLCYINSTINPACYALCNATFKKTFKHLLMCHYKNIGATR

[6] = Absolute oral bioavailability in Balb/c mouse at 10 mg/kg; type: ADME, organism-based; conditions: in vivo
How it was run: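 Male Balb/c mice dosed once orally at 10 mg/kg and once intravenously at 3 mg/kg. Either 4 animals per route were profiled individually, or sparse sampling used 24 mice with 3 per time point for mean profiles. Absolute oral bioavailability was derived from the two routes.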

[7] = target: T2, Alpha-1A adrenergic receptor (Homo sapiens) (UniProt P35348); experiment: Displacement of [3H]prazosin from recombinant human alpha 1A adrenergic receptor expressed in CHO cells at 10 uM after 60 mins by scintillation counting method relative to control; type: cell-based
T2 sequence (whole entry): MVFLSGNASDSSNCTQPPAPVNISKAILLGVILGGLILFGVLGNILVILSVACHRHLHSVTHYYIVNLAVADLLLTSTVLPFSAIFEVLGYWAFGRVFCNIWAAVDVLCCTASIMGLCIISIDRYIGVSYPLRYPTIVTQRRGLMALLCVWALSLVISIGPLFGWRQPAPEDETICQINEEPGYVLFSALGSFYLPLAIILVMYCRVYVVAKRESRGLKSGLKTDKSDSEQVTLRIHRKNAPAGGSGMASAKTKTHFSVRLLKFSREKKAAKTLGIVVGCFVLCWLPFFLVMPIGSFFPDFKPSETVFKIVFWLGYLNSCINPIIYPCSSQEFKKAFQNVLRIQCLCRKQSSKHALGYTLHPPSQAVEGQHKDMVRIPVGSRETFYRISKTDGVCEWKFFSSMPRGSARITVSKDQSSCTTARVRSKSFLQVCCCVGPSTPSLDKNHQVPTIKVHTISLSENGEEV

[8] = target: T3, C-X-C chemokine receptor type 3 (Homo sapiens, UniProt P49682); experiment: Displacement of [125I]-CXCL10 from human recombinant CXCR3 transfected in Flp-In-CHO cell membranes after 60 mins by gamma counting method
T3 sequence (P49682 whole entry): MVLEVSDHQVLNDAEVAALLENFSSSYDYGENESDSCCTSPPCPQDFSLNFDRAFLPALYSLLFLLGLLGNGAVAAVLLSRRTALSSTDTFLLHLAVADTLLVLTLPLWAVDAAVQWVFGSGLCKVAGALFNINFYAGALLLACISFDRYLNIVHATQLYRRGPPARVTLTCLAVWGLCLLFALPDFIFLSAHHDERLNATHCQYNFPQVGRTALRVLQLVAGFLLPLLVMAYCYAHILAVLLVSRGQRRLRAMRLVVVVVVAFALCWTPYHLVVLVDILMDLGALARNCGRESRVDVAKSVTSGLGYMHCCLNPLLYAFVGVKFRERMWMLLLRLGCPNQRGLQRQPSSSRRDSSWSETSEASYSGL

[9] = target: T4, C-X-C chemokine receptor type 3 (Homo sapiens) (UniProt P49682); experiment: Displacement of [125I]-CXCL10 from human recombinant CXCR3 transfected in Flp-In-CHO cell membranes at 10 uM after 60 mins by gamma counting method relative to control
T4 sequence (whole entry): T3 sequence (P49682 whole entry)

[10] = target: Mu-type opioid receptor (Homo sapiens) (UniProt P35372); experiment: Displacement of [3H]DAMGO from recombinant human mu opioid receptor expressed in HEK293 cells at 10 uM after 60 mins by scintillation counting method relative to control; type: cell-based
Chain of Mu-type opioid receptor (Homo sapiens) (P35372 whole entry): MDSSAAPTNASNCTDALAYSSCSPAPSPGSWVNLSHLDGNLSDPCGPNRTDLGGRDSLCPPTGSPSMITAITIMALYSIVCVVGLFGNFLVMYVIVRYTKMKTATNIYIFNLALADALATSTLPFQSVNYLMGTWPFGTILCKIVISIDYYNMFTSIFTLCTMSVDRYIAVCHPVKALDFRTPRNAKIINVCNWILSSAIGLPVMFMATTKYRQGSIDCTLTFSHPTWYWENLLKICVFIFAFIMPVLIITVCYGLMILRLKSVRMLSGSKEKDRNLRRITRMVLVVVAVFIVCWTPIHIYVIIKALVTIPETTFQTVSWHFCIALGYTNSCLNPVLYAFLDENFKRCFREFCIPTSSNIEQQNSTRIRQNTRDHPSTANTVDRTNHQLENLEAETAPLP

SMILES | CLH [1] [mL/h] | Stability [2] [%] | Papp at 2 h [3] [×10⁻⁶ cm/s] | Stability [4] [%] | inhibition [5] [%] | bioavailability [6] [%] | inhibition [7] [%] | IC50 [8] [nM] | inhibition [9] [%] | inhibition [10] [%]
COc1cc(CN(C[C@H]2CC[C@H](C(=O)O)CC2)[C@H]2CCc3c2ccc(Cl)c3F)ccc1OCCN1C(=O)CCC1=O | 0.031 | 81 | 2.97 | 73 | 16 | 47 | – | – | – | –
Cc1cc(CN(C[C@H]2CC[C@H](C(=O)O)CC2)[C@@H](C)c2ccc(Cl)cc2)ccc1OCCN1C(=O)CCC1=O | 0.138 | 87 | 19.5 | 73 | 97 | 93.5 | 71 | – | – | –
CC(c1ccc2c(c1)CCO2)N(Cc1ccc(OCCN2C(=O)CCC2=O)c(Cl)c1)C[C@H]1CC[C@H](C(=O)O)CC1 (stereo not given in full) | – | 92 | 3.95 | 56 | 98 | – | – | – | – | –
Cc1cc(CN(C[C@H]2CC[C@H](C(=O)O)CC2)[C@@H](C)c2ccc(Cl)cc2)ccc1OCCN1C(=O)CN(C)C1=O | 0.234 | 100 | 15.7 | 63 | – | 63.3 | – | 99 | – | –
COc1cc(CN(C)C(C)c2ccc3c(c2)CCO3)cc(OCCN2C(=O)CCC2=O)c1 (stereo not given) | – | – | – | – | – | – | – | – | 4 | –
COc1cc(CN(C[C@H]2CC[C@H](C(=O)O)CC2)[C@@H]2CCc3cc(Cl)ccc32)ccc1OCCN1C(=O)CCC1=O | – | 55 | 6.62 | 54 | – | – | – | – | – | –
COc1cc(CN(C[C@H]2CC[C@H](C(=O)O)CC2)[C@H]2CCc3c2ccc(Cl)c3Cl)ccc1OCCN1C(=O)CCC1=O | 0.083 | 81 | 5.7 | 75 | 0 | – | – | – | – | –
COc1cc(CN(C[C@H]2CC[C@H](C(=O)O)CC2)[C@@H](C)c2ccc(Cl)cc2)ccc1OCCN1C(=O)CCC1=O | – | 91 | 5.28 | 91 | – | 13.3 | – | – | – | 74
COc1cc(CN(Cc2ccc(-c3nnn[nH]3)cc2)C(C)c2ccc3c(c2)CCO3)ccc1OCCN1C(=O)CCC1=O (stereo not given) | – | 77 | 0.2 | 51 | – | – | – | 126 | – | –
COc1cc(CN(Cc2ccc(C(=O)O)cc2)C(C)c2ccc3c(c2)CCO3)ccc1OCCN1C(=O)CCC1=O (stereo not given) | – | 63 | – | 61 | – | 9 | – | 120 | – | –
COc1cc(CN(C[C@H]2CC[C@H](C(=O)O)CC2)C(C)c2ccc3c(c2)CCO3)ccc1OCCN1C(=O)CSC1=O (stereo not given in full) | – | 73 | 2.93 | 73 | 72 | – | – | – | – | 94
COc1cc(CN(C)C(C)c2ccc3c(c2)CCO3)cc(OCCCN2C(=O)CCC2=O)c1 (stereo not given) | – | – | – | – | – | – | – | – | 15 | –
CCc1cc(CN(C[C@H]2CC[C@H](C(=O)O)CC2)[C@H]2CCc3cc(Cl)ccc32)ccc1OCCN1C(=O)CCC1=O | 0.069 | 96 | 8.02 | 94 | 37 | – | – | – | – | –
COc1cc(CN(Cc2ccc(C(=O)O)cc2)[C@H](C)c2ccc(Cl)cc2)ccc1OCCN1C(=O)CCC1=O | – | 100 | 3.7 | 98 | – | – | – | 345 | – | –
COc1cc(CN(CCCC(=O)O)C(c2ccc3c(c2)CCO3)C2CCCC2)ccc1OCCN1C(=O)CCC1=O (stereo not given) | – | 94 | 3.21 | 92 | – | – | – | 382 | – | –
CCC(c1ccc2c(c1)CCO2)N(Cc1ccc(C(=O)O)cc1)Cc1ccc(OCCN2C(=O)CCC2=O)c(OC)c1 (stereo not given) | – | 78 | 1.46 | 60 | – | – | – | 160 | – | –
COc1cc(CN(CC23CCC(C(=O)O)(CC2)CC3)C(C)c2ccc3c(c2)CCO3)ccc1OCCN1C(=O)CCC1=O (stereo not given) | – | 79 | 6.56 | 71 | – | – | – | 225 | – | –

SMILES | CLH [1] [mL/h] | Stability [2] [%] | Papp at 2 h [3] [×10⁻⁶ cm/s] | Stability [4] [%] | inhibition [5] [%] | bioavailability [6] [%] | inhibition [7] [%] | IC50 [8] [nM] | inhibition [9] [%] | inhibition [10] [%]
COc1cc(CN(CCCC(=O)O)C(C)c2ccc3c(c2)CCO3)ccc1OCCN1C(=O)CCC1=O (stereo not given) | – | 95 | – | 100 | – | 2 | – | 210 | – | –
COc1cc(CN(C[C@H]2CC[C@H](C(=O)O)CC2)C(C)c2ccc3c(c2)CCO3)ccc1OCCN1C(=O)CCC1=O (stereo not given in full) | – | 92 | 0.98 | 98 | 54 | 17.3 | – | – | – | –
COc1cc(CN(C)C(C)c2ccc3c(c2)CCO3)ccc1OCN1C(=O)CCC1=O (stereo not given) | – | – | – | – | – | – | – | – | 8 | –
COc1cc(CN(C[C@H]2CC[C@H](C(=O)O)CC2)[C@H]2CCc3cc(Cl)ccc32)ccc1SCCN1C(=O)CCC1=O | – | 3 | 7.24 | 15 | – | – | – | – | – | –
CC(c1ccc2c(c1)CCO2)N(C)Cc1ccc2c(c1)OC[C@H](CN1C(=O)CCC1=O)O2 (stereo not given in full) | – | – | – | – | – | – | – | – | 36 | –
COc1cc(CN(Cc2ccc(/C=C/C(=O)O)cc2)C(C)c2ccc3c(c2)CCO3)ccc1OCCN1C(=O)CCC1=O (stereo not given) | – | 87 | 1.34 | 84 | – | – | – | 138 | – | –
COc1cc(CN(C[C@H]2CC[C@H](C(=O)O)CC2)[C@H]2CCc3cc(Cl)ccc32)ccc1CCCN1C(=O)CCC1=O | – | 24 | 16.5 | 36 | – | – | – | 1000 | – | –
Cc1cc(CN(C[C@H]2CC[C@H](C(=O)O)CC2)C(C)c2ccc3c(c2)CCO3)ccc1OCCN1C(=O)CCC1=O (stereo not given in full) | – | 87 | 2.22 | 70 | 99 | 4.1 | – | – | – | 78
COc1ccc(CN(C)C(C)c2ccc3c(c2)CCO3)cc1OCCN1C(=O)CCC1=O (stereo not given) | – | – | – | – | – | – | – | – | 18 | –
COc1cc(CN(C)C(C)c2ccc3c(c2)CCO3)ccc1OCCN1C(=O)CNC1=O (stereo not given) | – | 55 | – | 60 | – | – | – | 240 | – | –
CC(c1ccc2c(c1)CCO2)N(C)Cc1ccc2c(c1)OCCN2CCN1C(=O)CCC1=O (stereo not given) | – | – | – | – | – | – | – | – | 7 | –
COc1cc(CN(Cc2ccc3c(c2)CCO3)CC(C)C)ccc1OCCN1C(=O)CCC1=O | – | 11 | – | 7 | – | – | – | 70 | – | –
COc1cc(CN(CCN)C(C)c2ccc3c(c2)CCO3)ccc1OCCN1C(=O)CCC1=O (stereo not given) | – | 13 | – | 48 | – | – | – | 2200 | – | –
COc1cc(CN(C[C@H]2CC[C@H](C(=O)O)CC2)[C@@H](C)c2ccc(Cl)cc2)ccc1OCCn1c(=O)ccn(C)c1=O | 0.159 | 76 | 8.01 | 62 | – | 26.7 | – | – | – | –
COc1cc(CN(Cc2ccncc2)C(C)c2ccc3c(c2)CCO3)ccc1OCCN1C(=O)CCC1=O (stereo not given) | – | 42 | – | 41 | – | – | – | 130 | – | –
COc1cc(CN(C)C(C)c2ccc3c(c2)CCO3)ccc1OCCCN1C(=O)CCC1=O (stereo not given) | – | – | – | – | – | – | – | – | 39 | –
